pEC50, pIC50: −log10 of the molar value. Activity calls are given as the source filed them. No cut-off for these calls is given here.

Data set [1] addresses T1, Phosphatidylcholine:ceramide cholinephosphotransferase 2 (Homo sapiens, UniProt Q8NHU3).
T1 sequence (Q8NHU3 whole entry): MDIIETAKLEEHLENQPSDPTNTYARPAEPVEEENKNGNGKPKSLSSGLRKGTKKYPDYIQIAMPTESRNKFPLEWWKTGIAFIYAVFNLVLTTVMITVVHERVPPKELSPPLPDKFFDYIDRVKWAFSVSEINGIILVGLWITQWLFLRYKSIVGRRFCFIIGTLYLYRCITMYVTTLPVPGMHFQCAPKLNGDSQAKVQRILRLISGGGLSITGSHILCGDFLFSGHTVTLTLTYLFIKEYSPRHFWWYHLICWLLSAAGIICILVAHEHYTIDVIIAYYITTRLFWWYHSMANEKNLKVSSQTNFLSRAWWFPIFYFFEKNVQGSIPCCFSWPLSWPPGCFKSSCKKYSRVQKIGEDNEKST
Nature of the data set: Inhibition of SMS2 (unknown origin) expressed in H5 insect cells using C6-NBD-Cer as substrate after 1 hr. A digest of the protocol: (§1)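 SMS2 came from homogenate of H5 insect cells overexpressing it, prepared at 50 mg pellet/mL in 0.25 M sucrose, 50 mM Tris-HCl pH 7.4, 1 mM EDTA and spun at 12,000 rpm for 10 min. The enzyme (2 µg total protein) was preincubated with inhibitor for 30 min at 37 °C in 10 mM HEPES pH 7.4, 3 mM MnCl2, 0.3% BSA. Reaction was started with 1.01 mM C6-NBD-Cer plus DMPC in DMSO and run 1 h at 37 °C. Product was quantified by HPLC as for SMS.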

Data set [2] addresses T1, Phosphatidylcholine:ceramide cholinephosphotransferase 2. Kind of data set: Inhibition of SMS2 (unknown origin) expressed in H5 insect cells using C6-NBD-Cer as substrate at 100 uM after 1 hr. A digest of the protocol: as §1
The nature of data set [3]: Inhibition of sphingomyelin synthase in ICR mouse liver homogenates using C6-NBD-Cer as substrate after 2 hrs. Type of data set: tissue-based. Put shortly: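 Enzyme was the 12,000 rpm supernatant of ICR mouse liver homogenized at 300 mg/mL in 0.25 M sucrose, 50 mM Tris-HCl pH 7.4, 1 mM EDTA; 2 µg protein per assay. Preincubated with inhibitor 30 min at 37 °C in 10 mM HEPES pH 7.4, 3 mM MnCl2, 0.3% BSA. C6-NBD-ceramide and DMPC were then added and the reaction ran 2 h at 37 °C before ethanol quench. C6-NBD-SM was measured by C18 HPLC with fluorescence detection (ex 475/em 525 nm). IC50 from five inhibitor concentrations, triplicate, log[inhibitor] vs response fit.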

Data set [4] in a line: Inhibition of sphingomyelin synthase (unknown origin). The arrangement: species or system Homo sapiens.
Data set [5] in a line: Half life in saline solution at 24 degC. Type of data set: ADME.
A short description of data set [6]: Cytotoxicity against human HuH7 cells assessed as cell viability after 17 hrs by MTT assay. The class given is cell-based, Huh-7. Put shortly: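 Huh-7 cells exposed to a range of concentrations for 17 h, then viability read by MTT. CC50 is the concentration giving 50% inhibition relative to vehicle (0.25% DMSO). Quintuplicate samples; mean of at least two independent tests.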
Background: Tetrazolium dyes change colour on reduction, which living cells bring about.

In data set [7] the test system is Mus musculus. Nature of the data set: Inhibition of sphingomyelin synthase in ICR mouse assessed as decrease of sphingomyelin level in plasma at 6 mg/kg, ip after 2 hrs. The class given is functional, organism-based. The arrangement: dose 6 mg/kg. Put shortly:
(§2)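 Female ICR mice (about 25 g), n=5 per group, received 150 µg (6 mg/kg) in 15 µL DMSO plus 185 µL PBS pH 7.4, given i.v. or i.p.; controls got vehicle i.v. Blood was taken from the eye after 2 h and frozen in liquid nitrogen. Plasma ceramide and sphingomyelin were measured by mass spectrometry. Groups compared by Student's t-test.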

Data set [8] relates to Mus musculus. Kind of data set: Inhibition of sphingomyelin synthase in ICR mouse assessed as decrease of sphingomyelin level in plasma at 6 mg/kg, iv after 2 hrs. Type of data set: functional, organism-based. The arrangement: dose 6 mg/kg. A digest of the protocol:
as §2

The test system of data set [9] is Mus musculus. Kind of data set: Inhibition of sphingomyelin synthase in ICR mouse assessed as increase of ceramide level in plasma at 6 mg/kg, iv after 2 hrs. Type of data set: functional, organism-based. The arrangement: dose 6 mg/kg. Put shortly: as §2
Data set [10] has as its system Mus musculus. Nature of the data set: Inhibition of sphingomyelin synthase in ICR mouse assessed as increase of ceramide level in plasma at 6 mg/kg, ip after 2 hrs. Type of data set: functional, organism-based. The arrangement: dose 6 mg/kg. A digest of the protocol:
as §2

The target of data set [11] is Sphingomyelin synthase (Mus musculus). Nature of the data set: Inhibition of SMS in ICR mouse liver homogenate using C6-NBD-Cer as substrate after 2 hrs.
Data set [12] is described as follows: Inhibition of sphingomyelin synthase (unknown origin) by cell based assay. The conditions noted are these: Homo sapiens.

For the compound `N#CC(NCc1ccco1)c1ccccc1OCc1ccccc1` (centres undefined), in [1], the pIC50 was 4.15.
Still for that read-out and setting: with `N#CC(Nc1ccccc1)c1cccc(OCc2ccccc2)c1` (centres undefined) the figure was 4.29.
Take `COc1cccc(NC(C#N)c2ccccc2OCc2ccccc2)c1` (centres undefined): in [2], the IC50 result is “Not Active”.
In data set [1], `N#CC(Nc1ccc(O)cc1)c1ccccc1OCc1ccccc1` (centres undefined) had a pIC50 of 4.61.
As to `c1ccc(COc2ccccc2C(Nc2ccccc2)c2nnn[nH]2)cc1` (centres undefined), in [2], the IC50 entry is recorded as “Not Active”.
With `Cc1cccc(C)c1NC(C#N)c1ccccc1OCc1ccccc1` (centres undefined), the pIC50 in data set [1] is 4.50.
`N#CC(Nc1ccc(Cl)cc1)c1ccccc1OCc1ccccc1` (centres undefined): the results for the pIC50 in data set [3] and in [1] were 4.03 and 4.65, respectively.
`c1ccc(COc2ccccc2CNc2ccccc2)cc1`: in [2], the IC50 result was “Not Active”.
As for `O=C(C(c1ccccc1)c1ccccc1)N1CCN(CC(O)COc2cccc3ncccc23)CC1` (centres undefined), the pIC50 in data set [4] was < 3.30.
For the compound `N#CC(Nc1ccccc1)c1ccc(OCc2ccccc2)cc1` (centres undefined), the IC50 result in data set [2] was “Not Active”.
For `COc1ccc(NC(C#N)c2ccccc2OCc2ccccc2)cc1` (centres undefined), in data set [1], the pIC50 is 4.32.
On the same count and under the same terms, with `Cc1ccccc1NC(C#N)c1ccccc1OCc1ccccc1` (centres undefined) the figure was 4.17.
Consider `N#CC(Nc1ccccc1Cl)c1ccccc1OCc1ccccc1` (centres undefined), for which the pIC50 in [3] is 4.04; in data set [1] it was 4.80.
In data set [5], `S=C(OC1CC2CC1C1CCCC21)[S][K]` (centres undefined) gave a half-life of 19.5 min.
On to `N#Cc1ccccc1NC(C#N)c1ccccc1OCc1ccccc1` (centres undefined), for which the pIC50 in [1] was 4.69.
On the same count and under the same terms, to `N#CC(Nc1cccnc1)c1ccccc1OCc1ccccc1` (centres undefined) belongs 4.46.
Regarding `N#CC(Nc1ccc(C(N)=O)cc1)c1ccccc1OCc1ccccc1` (centres undefined), the pIC50 was 3.71 in data set [3] and 4.09 in data set [1].
`N#CC(Nc1ccccc1)c1ccccc1` (centres undefined): in data set [2], the IC50 entry was “Not Active”.
Take `N#CC(Nc1ccccc1[N+](=O)[O-])c1ccccc1OCc1ccccc1` (centres undefined): in [1], the pIC50 was 4.56.
As to `COc1ccccc1NC(C#N)c1ccccc1OCc1ccccc1` (centres undefined), the pIC50 in data set [3] is 4.45; in [1], 4.91.
With `N#CC(Nc1ccccc1)c1ccccc1OCc1ccccc1` (centres undefined), the pIC50 in data set [3] is 4.61; in data set [1] it was 4.87. The CC50 at 17 h in data set [6] was 245 µM. Further, the inhibition entry in [7], in [8], in data set [9] and in [10] was “Active” in each case.
`N#CC(Nc1ccccc1O)c1ccccc1OCc1ccccc1` (centres undefined): the pIC50 in data set [1] was 4.72.
The same measure, in the same setting: with `Cc1ccc(NC(C#N)c2ccccc2OCc2ccccc2)cc1` (centres undefined) the figure was 4.68.
Compound `N#CC1c2ccccc2OC(c2ccccc2O)N1c1ccccc1` (centres undefined) gave a pIC50 in data set [11] of 4.12.
With `S=C(S)OC1CC2CC1C1CCCC21` (centres undefined), the negative logarithm of the IC50 (pIC50) is 3.40 in data set [3], 3.43 in [4] and 3.65 in [1]. The compound further showed a pEC50 in data set [12] of 4.05.
With `NC(=O)C(Nc1ccccc1)c1ccccc1OCc1ccccc1` (centres undefined), the pIC50 in data set [1] is 3.87.

A word on the pIC50: it is −log10 of the IC50, conventionally taken in molar units. Low readings indicate a high IC50, high ones a low IC50. One may read the half-life as the time in which the quantity being followed falls by half. For orientation: CC50 means the concentration at which the toxic effect on the cells reaches its halfway point. The pEC50 is the EC50 on a negative log10 scale, so that one unit is a factor of ten. Low values mean a high EC50, high ones a low EC50.

Source of the values: ChEMBL document CHEMBL3112565, “Identification of small molecule sphingomyelin synthase inhibitors” (Eur J Med Chem, 2014).
